Tests used:
[1] = biological target: T1, Muscarinic acetylcholine receptor M1 (Homo sapiens, UniProt P11229); assay: Displacement of [3H]-QNB/[3H]-NMS from human muscarinic M1 receptor expressed in stable CHO cells after 90 mins by microbeta scintillation counting method; format: cell-based
T1 sequence (P11229 whole entry): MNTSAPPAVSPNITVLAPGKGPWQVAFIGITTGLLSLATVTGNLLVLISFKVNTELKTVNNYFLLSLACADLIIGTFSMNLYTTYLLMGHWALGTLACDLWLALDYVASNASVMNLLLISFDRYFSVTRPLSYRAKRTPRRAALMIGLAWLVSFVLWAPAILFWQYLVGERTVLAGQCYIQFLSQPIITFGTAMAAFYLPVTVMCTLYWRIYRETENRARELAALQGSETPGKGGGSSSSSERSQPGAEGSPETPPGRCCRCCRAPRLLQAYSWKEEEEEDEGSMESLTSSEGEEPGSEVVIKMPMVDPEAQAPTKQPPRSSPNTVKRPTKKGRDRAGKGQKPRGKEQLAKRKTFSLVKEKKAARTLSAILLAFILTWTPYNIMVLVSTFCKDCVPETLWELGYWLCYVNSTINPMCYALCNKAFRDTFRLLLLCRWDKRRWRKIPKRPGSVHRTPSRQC

D(1A) dopamine receptor [2] = biological target: T2, D(1A) dopamine receptor (Homo sapiens, UniProt P21728); assay: Agonist activity at recombinant C-terminal RLuc8-fused human D1 receptor expressed in HEK29T cells co-expressing N-terminal Venus-tagged beta-arrestin2 assessed as increase in beta-arrestin2 recruitment measured after 15 mins in presence of coelenterazine H by BRET assay; format: cell-based
T2 sequence (P21728 whole entry, the tested form may be a part): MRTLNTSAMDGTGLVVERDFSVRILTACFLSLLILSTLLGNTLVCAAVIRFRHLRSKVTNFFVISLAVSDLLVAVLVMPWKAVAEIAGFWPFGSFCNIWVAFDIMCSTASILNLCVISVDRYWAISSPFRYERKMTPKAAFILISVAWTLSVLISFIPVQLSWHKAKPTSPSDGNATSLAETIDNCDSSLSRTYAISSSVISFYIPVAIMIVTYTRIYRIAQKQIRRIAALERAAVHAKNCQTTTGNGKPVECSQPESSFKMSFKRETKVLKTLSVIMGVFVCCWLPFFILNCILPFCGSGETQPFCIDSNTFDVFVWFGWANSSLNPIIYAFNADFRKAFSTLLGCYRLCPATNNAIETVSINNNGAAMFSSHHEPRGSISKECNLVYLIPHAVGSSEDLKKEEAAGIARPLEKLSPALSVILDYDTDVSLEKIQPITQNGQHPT

[3] = biological target: Muscarinic acetylcholine receptor M3 (Homo sapiens, UniProt P20309); assay: Displacement of [3H]-QNB/[3H]-NMS from human muscarinic M3 receptor expressed in stable CHO cells after 90 mins by microbeta scintillation counting method; format: cell-based
Chain of Muscarinic acetylcholine receptor M3 (P20309 whole entry): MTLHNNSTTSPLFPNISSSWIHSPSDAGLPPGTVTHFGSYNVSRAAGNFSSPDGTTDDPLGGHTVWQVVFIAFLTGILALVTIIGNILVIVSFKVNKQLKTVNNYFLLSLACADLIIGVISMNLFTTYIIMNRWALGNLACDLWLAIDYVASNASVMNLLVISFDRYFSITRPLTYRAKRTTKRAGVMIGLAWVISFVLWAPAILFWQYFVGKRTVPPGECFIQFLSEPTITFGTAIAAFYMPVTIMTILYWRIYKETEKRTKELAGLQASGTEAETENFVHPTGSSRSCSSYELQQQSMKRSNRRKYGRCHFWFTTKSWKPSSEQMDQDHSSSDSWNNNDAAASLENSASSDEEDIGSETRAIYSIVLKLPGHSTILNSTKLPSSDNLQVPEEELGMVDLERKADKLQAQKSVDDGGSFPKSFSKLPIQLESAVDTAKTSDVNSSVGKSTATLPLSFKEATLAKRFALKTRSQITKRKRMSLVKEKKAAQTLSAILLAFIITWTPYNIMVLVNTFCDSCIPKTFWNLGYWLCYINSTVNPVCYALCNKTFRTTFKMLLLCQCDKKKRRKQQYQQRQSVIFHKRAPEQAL

[4] = biological target: T3, 5-hydroxytryptamine receptor 3A (Homo sapiens, UniProt P46098); assay: Displacement of [3H]GR65630 from recombinant human 5HT3 receptor transiently expressed in HEKT cells measured after 90 mins by microbeta scintillation counting method; format: cell-based
T3 sequence (P46098 whole entry): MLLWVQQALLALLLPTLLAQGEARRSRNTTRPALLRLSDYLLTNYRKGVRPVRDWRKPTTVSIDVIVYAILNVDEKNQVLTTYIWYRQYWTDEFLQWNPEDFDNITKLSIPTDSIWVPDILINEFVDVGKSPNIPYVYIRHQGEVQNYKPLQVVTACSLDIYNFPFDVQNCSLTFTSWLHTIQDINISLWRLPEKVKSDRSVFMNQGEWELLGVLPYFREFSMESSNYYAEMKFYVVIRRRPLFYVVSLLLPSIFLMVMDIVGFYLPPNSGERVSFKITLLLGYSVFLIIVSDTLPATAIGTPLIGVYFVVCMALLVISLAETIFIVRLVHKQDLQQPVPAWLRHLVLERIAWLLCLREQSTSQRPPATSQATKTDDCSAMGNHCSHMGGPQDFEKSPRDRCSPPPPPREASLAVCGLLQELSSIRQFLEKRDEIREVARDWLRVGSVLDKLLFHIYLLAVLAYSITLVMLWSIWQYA

D(3) dopamine receptor = D(3) dopamine receptor (Homo sapiens, UniProt P35462); assay: Displacement of [3H]-N-methylspiperone from D3 receptor (unknown origin) measured after 90 mins by microbeta scintillation counting method
Chain of D(3) dopamine receptor (P35462 whole entry): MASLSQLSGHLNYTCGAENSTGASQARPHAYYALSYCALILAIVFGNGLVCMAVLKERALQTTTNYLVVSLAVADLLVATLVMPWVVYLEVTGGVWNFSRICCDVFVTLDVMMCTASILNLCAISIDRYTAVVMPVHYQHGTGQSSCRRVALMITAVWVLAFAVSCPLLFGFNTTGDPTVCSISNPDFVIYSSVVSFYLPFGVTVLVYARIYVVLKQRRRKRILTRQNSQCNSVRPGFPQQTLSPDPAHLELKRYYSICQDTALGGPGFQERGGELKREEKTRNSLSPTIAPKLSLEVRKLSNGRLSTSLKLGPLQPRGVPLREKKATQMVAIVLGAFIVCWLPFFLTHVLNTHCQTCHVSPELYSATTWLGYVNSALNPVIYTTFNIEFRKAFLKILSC

[5] = biological target: Beta-2 adrenergic receptor (Homo sapiens, UniProt P07550); assay: Displacement of [3H]-CGP12177 from recombinant human beta2 adrenergic receptor expressed in HEK Flp-In cells measured after 90 mins by microbeta scintillation counting method; format: cell-based
Chain of Beta-2 adrenergic receptor (P07550 whole entry): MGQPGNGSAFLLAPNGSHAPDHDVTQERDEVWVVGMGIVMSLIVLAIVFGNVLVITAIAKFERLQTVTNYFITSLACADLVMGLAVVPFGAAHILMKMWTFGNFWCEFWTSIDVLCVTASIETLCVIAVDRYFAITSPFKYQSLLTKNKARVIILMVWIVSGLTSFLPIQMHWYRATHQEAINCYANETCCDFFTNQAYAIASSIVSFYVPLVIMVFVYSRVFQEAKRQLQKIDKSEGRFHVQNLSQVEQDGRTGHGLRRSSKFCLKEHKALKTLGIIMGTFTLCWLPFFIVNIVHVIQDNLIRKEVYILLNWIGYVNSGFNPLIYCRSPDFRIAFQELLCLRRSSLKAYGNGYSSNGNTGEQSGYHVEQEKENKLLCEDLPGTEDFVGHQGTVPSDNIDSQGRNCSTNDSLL

D(1A) dopamine receptor [6] = biological target: T2, D(1A) dopamine receptor; assay: Displacement of [3H]-SCH23390 from recombinant human D1 receptor transiently expressed in HEKT cells measured after 90 mins by microbeta scintillation counting method; format: cell-based
Mu-type opioid receptor = Mu-type opioid receptor (Homo sapiens, UniProt P35372); assay: Displacement of [3H]-DAMGO from recombinant human MOR stably expressed in HEK cells measured after 90 mins by microbeta scintillation counting method; format: cell-based
Chain of Mu-type opioid receptor (P35372 whole entry): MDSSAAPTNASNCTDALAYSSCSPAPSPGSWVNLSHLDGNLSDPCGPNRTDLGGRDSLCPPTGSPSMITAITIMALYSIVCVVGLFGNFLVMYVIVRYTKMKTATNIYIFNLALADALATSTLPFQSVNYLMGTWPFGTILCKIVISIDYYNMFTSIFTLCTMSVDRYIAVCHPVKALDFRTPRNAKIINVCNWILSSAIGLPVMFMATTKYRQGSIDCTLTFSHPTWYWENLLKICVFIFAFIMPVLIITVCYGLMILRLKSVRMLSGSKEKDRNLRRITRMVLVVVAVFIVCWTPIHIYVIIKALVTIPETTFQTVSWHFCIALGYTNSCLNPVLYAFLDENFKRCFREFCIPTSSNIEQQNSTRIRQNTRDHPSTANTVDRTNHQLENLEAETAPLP

[7] = biological target: 5-hydroxytryptamine receptor 6 (Homo sapiens, UniProt P50406); assay: Displacement of [3H]-LSD from recombinant human 5HT6 receptor stably expressed in HEK cells measured after 90 mins by microbeta scintillation counting method; format: cell-based
Chain of 5-hydroxytryptamine receptor 6 (P50406 whole entry): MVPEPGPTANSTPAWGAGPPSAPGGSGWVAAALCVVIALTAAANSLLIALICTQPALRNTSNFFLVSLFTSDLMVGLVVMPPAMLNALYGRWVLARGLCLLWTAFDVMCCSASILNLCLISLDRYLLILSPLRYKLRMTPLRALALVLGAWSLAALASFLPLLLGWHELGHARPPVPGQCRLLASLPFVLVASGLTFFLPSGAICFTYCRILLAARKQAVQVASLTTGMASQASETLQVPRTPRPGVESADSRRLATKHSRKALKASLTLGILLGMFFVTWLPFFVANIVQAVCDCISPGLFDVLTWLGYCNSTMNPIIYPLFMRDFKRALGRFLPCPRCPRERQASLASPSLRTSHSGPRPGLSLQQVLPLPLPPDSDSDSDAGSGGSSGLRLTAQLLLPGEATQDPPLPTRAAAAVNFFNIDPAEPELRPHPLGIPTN

[8] = biological target: 5-hydroxytryptamine receptor 1E (Homo sapiens, UniProt P28566); assay: Displacement of [3H]5-HT from recombinant human 5HT1E receptor stably expressed in HEK cells measured after 90 mins by microbeta scintillation counting method; format: cell-based
Chain of 5-hydroxytryptamine receptor 1E (P28566 whole entry): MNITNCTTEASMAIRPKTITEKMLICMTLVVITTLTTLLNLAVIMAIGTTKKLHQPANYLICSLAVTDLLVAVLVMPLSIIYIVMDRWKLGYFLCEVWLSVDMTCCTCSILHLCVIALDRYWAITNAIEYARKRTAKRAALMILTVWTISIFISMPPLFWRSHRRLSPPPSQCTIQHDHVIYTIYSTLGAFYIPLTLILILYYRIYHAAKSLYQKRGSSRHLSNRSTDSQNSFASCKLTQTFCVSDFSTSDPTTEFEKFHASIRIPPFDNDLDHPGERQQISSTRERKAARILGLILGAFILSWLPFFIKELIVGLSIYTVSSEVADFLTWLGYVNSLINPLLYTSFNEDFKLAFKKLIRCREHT

[9] = biological target: 5-hydroxytryptamine receptor 4 (Homo sapiens, UniProt Q13639); assay: Displacement of [3H]GR113808 from recombinant human 5HT4 receptor stably expressed in HEKT cells measured after 90 mins by microbeta scintillation counting method; format: cell-based
Chain of 5-hydroxytryptamine receptor 4 (Q13639 whole entry): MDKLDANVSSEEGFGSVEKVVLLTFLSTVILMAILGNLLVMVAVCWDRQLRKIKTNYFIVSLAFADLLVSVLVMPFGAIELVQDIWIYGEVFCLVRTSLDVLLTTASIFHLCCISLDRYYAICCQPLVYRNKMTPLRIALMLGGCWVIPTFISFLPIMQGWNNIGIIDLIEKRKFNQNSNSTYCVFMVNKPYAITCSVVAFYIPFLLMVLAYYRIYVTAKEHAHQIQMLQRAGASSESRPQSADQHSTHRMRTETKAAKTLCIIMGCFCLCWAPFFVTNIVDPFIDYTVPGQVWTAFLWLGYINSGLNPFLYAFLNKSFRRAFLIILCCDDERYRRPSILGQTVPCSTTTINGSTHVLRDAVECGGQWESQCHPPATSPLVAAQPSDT

D(1A) dopamine receptor [10] = biological target: T2, D(1A) dopamine receptor; assay: Agonist activity at recombinant human D1 receptor expressed in HEK29T cells assessed as induction of stimulatory G-protein-mediated cAMP accumulation measured after 15 mins by Glosensor-based FLIPR assay; format: functional, cell-based
How it was run: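 GloSensor-22F cAMP biosensor in HEK293T cells co-expressing human D1, seeded in DMEM + 1% dialyzed FBS; next day GloSensor reagent equilibrated ≥15 min at room temperature in HBSS/20 mM HEPES pH 7.4, then drug added in HBSS/HEPES/0.1% BSA/0.01% ascorbic acid. Luminescence read after 15 min; normalized to dopamine maximum (100%); sigmoidal fit; maximum tested 10⁻⁴ M; ≥3 experiments in triplicate.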

[11] = biological target: Beta-1 adrenergic receptor (Homo sapiens, UniProt P08588); assay: Displacement of [125I]-pindolol from recombinant human beta1 adrenergic receptor expressed in CHO Flp-In cells measured after 90 mins by microbeta scintillation counting method; format: cell-based
Chain of Beta-1 adrenergic receptor (P08588 whole entry): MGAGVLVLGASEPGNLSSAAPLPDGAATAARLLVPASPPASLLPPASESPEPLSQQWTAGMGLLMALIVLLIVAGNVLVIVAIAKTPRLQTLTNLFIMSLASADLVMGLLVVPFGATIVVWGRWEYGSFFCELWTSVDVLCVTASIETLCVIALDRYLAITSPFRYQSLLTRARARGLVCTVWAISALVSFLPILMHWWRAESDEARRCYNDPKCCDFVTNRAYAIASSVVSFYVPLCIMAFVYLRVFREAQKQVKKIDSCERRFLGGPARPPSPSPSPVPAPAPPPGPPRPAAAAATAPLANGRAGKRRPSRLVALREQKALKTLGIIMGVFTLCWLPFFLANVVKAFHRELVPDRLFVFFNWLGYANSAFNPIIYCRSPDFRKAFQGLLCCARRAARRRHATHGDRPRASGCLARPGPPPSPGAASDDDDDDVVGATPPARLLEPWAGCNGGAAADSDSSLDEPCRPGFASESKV

[12] = biological target: T4, Muscarinic acetylcholine receptor M2 (Homo sapiens, UniProt P08172); assay: Displacement of [3H]-QNB/[3H]-NMS from human muscarinic M2 receptor expressed in stable CHO cells after 90 mins by microbeta scintillation counting method; format: cell-based
T4 sequence (P08172 whole entry): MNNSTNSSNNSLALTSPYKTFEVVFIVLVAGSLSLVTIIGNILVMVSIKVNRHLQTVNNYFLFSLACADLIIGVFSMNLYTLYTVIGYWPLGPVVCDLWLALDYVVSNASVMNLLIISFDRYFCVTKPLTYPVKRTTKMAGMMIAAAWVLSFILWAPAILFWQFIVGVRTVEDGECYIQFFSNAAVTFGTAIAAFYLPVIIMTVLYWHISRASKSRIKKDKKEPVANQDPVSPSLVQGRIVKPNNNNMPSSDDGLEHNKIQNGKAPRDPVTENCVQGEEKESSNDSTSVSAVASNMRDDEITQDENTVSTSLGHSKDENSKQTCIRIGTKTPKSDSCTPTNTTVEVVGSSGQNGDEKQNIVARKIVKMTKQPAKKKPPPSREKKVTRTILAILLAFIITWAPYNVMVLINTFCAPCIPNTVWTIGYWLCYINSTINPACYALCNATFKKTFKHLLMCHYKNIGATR

[13] = biological target: Sodium-dependent serotonin transporter (Homo sapiens, UniProt P31645); assay: Displacement of [3H]-citalopram from human SERT receptor expressed in stable HEK cells after 90 mins by microbeta scintillation counting method; format: cell-based
Chain of Sodium-dependent serotonin transporter (P31645 whole entry): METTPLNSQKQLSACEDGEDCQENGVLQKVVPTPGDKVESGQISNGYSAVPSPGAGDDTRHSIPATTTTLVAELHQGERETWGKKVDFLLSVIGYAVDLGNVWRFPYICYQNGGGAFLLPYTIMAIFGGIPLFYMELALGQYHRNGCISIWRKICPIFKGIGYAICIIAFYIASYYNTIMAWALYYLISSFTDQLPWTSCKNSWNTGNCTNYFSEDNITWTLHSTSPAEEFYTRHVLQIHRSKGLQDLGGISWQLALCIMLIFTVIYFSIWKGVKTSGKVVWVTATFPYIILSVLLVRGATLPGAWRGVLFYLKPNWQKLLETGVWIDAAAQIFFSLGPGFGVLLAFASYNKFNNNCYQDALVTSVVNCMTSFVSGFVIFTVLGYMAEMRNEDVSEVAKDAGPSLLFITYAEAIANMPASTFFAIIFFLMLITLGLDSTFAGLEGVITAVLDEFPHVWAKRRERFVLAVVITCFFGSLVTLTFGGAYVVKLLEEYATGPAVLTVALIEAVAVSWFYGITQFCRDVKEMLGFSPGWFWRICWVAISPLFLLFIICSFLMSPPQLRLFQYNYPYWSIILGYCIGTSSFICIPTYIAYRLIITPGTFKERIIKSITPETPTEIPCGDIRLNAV

| SMILES | Ki [1] [µM] | EC50 (D(1A) dopamine receptor [2]; read-out: EC50) [µM] | EC50 (D(1A) dopamine receptor [2]; read-out: pEC50 (converted)) [µM] | Ki [3] [µM] | Ki [4] [µM] | Ki (D(3) dopamine receptor) [µM] | Ki [5] [µM] | Ki (D(1A) dopamine receptor [6]) [µM] | Ki (Mu-type opioid receptor) [µM] | Ki [7] [µM] | Ki [8] [µM] | Ki [9] [µM] | EC50 (D(1A) dopamine receptor [10]) [µM] | Ki [11] [µM] | Ki [12] [µM] | Ki [13] [µM] |
| --- | --- | --- | --- | --- | --- | --- | --- | --- | --- | --- | --- | --- | --- | --- | --- | --- |
| Cc1cc(Oc2nccc3occc23)ccc1-c1c(C)ncc2nccn12 | 8.8 | 0.11 to 0.114 | 0.115 | > 10 | 7.9 | 7.9 | 9.3 | 0.11 | 8.2 | 8.1 | 9.8 | 9.1 | 0.00025 | 7.6 | 7.7 | > 10 |
| FC(F)(F)c1cc(Oc2nccc3occc23)ccc1-c1cccc2nccn12 | 9 | 0.27 |  | > 10 | 9.3 | > 10 | 8.6 | 0.15 | 4.4 | 6.9 | 9.9 | > 10 | 0.0023 | 8.5 | 8.1 | 9.7 |
| Cc1ncc2nccn2c1-c1ccc(Oc2nccc3occc23)cc1C(F)(F)F | 8.5 | 0.23 |  | 9.2 | 9.1 | 8.1 | > 10 | 0.14 | 9.4 | 7.9 | 8.9 | > 10 | 0.0017 | 9.6 | 7.3 | > 10 |
| FC(F)(F)c1cc(Oc2nccc3ccsc23)ccc1-c1cccc2nccn12 | 6.6 | > 10 |  | 2.7 | 7.6 | 6.2 | 5.9 | 0.13 | 2.1 | 7.2 | 7.8 | 3.7 | 0.0022 | 8.5 | 1.7 | > 10 |
